Data published in ChEMBL document CHEMBL3425438, “Investigation of (E)-3-[4-(2-Oxo-3-aryl-chromen-4-yl)oxyphenyl]acrylic Acids as Oral Selective Estrogen Receptor Down-Regulators” (J Med Chem, 2015).

Experiments:
Estrogen receptor [1] = biological target: T1, Estrogen receptor (Homo sapiens, UniProt P03372); experiment: Binding affinity to ER alpha (unknown origin) by LanthaScreen TR-FRET competitive binding assay
T1 sequence (P03372 whole entry): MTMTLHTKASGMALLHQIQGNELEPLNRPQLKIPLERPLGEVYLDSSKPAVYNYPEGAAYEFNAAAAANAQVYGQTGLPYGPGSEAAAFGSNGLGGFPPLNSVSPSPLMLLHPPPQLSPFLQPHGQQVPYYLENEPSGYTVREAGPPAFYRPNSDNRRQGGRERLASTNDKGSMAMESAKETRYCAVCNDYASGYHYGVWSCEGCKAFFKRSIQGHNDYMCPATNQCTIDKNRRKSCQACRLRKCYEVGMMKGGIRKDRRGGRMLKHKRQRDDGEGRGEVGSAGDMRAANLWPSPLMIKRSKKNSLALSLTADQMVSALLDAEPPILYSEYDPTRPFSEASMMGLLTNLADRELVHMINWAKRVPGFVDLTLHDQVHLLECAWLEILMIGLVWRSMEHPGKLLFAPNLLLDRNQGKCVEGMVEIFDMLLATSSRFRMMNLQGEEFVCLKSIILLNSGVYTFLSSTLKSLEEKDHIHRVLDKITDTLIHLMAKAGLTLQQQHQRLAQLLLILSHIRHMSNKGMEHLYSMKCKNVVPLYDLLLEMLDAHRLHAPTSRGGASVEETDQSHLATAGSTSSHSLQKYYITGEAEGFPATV
Outline: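 LanthaScreen TR-FRET ERα competitive binding; 12-point half-log concentration response; TR-FRET emission ratio read on microplate reader; IC50 reported.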

[2] = Octanol-buffer partition coefficient, log D of the compound at ratio of 1:100 at pH 7.4 by shake-flask method; type: physicochemical
Estrogen receptor [3] = biological target: T1, Estrogen receptor; experiment: Suppression of ER alpha in human MCF7 cells after 24 hrs by immunostaining analysis; type: cell-based
[4] = Intrinsic clearance in human hepatocytes measured per 10^6 cells; type: ADME, cell-based, Hepatocyte; conditions: read-out: CLH
[5] = Dissociation constant, pKa of the compound by potentiometric analysis […] phenol; type: physicochemical
Outline: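 pKa (acid and phenol) by potentiometric titration.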

[6] = Intrinsic clearance in rat hepatocytes measured per 10^6 cells; type: ADME, cell-based, Hepatocyte; conditions: read-out: CLH

Work on `Cc1cccc(-c2c(Cc3ccc(/C=C/C(=O)O)cc3)c3ccc(O)cc3oc2=O)c1` yielded an IC50 (Estrogen receptor [1]) of 17 nM, a logD [2] of 2.2 and an IC50 (Estrogen receptor [3]) of 3090 nM.

Compound `COc1cccc(-c2c(Cc3ccc(/C=C/C(=O)O)cc3)c3ccc(O)cc3oc2=O)c1` has an IC50 (Estrogen receptor [1]) of 41 nM, a logD [2] of 1.9 and an IC50 (Estrogen receptor [3]) of 5640 nM.

With `O=C(O)/C=C/c1ccc(Cc2c(-c3cccc(OC(F)(F)F)c3)c(=O)oc3cc(O)ccc23)cc1` the IC50 (Estrogen receptor [1]) was 5.9 nM, the logD [2] was 2.9 and the IC50 (Estrogen receptor [3]) was 1710 nM.

In the case of `O=C(O)/C=C/c1ccc(Cc2c(-c3ccc(Cl)cc3)c(=O)oc3cc(O)ccc23)cc1`, the IC50 (Estrogen receptor [1]) is reported as 3.7 nM, the logD [2] is reported as 2.4 and the IC50 (Estrogen receptor [3]) is reported as 471 nM.

Compound `O=C(O)/C=C/c1ccc(Cc2c(-c3ccc(C(F)(F)F)cc3)c(=O)oc3cc(O)ccc23)cc1` has an IC50 (Estrogen receptor [1]) of 4.6 nM, a logD [2] of 2.6 and an IC50 (Estrogen receptor [3]) of 531 nM.

`COc1ccc(-c2c(Cc3ccc(/C=C/C(=O)O)cc3)c3ccc(O)cc3oc2=O)cc1` gave an IC50 (Estrogen receptor [1]) of 3.8 nM, a logD [2] of 1.9 and an IC50 (Estrogen receptor [3]) of 350 nM.

Work on `O=C(O)/C=C/c1ccc(Cc2c(-c3ccc(OC(F)(F)F)cc3)c(=O)oc3cc(O)ccc23)cc1` yielded a hepatocyte CLint [4] of 9 µL/min/1e6 cells, an IC50 (Estrogen receptor [1]) of 1.6 nM and a pKa [5] of 8.7. The hepatocyte CLint [6] was 40 µL/min/1e6 cells, the logD [2] was 2.8 and the IC50 (Estrogen receptor [3]) was 52 nM.

`O=C(O)/C=C/c1ccc(Cc2c(-c3ccc(F)cc3F)c(=O)oc3cc(O)ccc23)cc1` gave an IC50 (Estrogen receptor [1]) of 3 nM, a logD [2] of 1.7 and an IC50 (Estrogen receptor [3]) of 660 nM.

Compound `O=C(O)/C=C/c1ccc(Cc2c(-c3ccc(F)cc3Cl)c(=O)oc3cc(O)ccc23)cc1` has an IC50 (Estrogen receptor [1]) of 2.2 nM and an IC50 (Estrogen receptor [3]) of 178 nM.

Compound `COc1cc(F)ccc1-c1c(Cc2ccc(/C=C/C(=O)O)cc2)c2ccc(O)cc2oc1=O` has an IC50 (Estrogen receptor [1]) of 11 nM, a logD [2] of 1.8 and an IC50 (Estrogen receptor [3]) of 2260 nM.

Work on `Cc1cc(Cl)ccc1-c1c(Cc2ccc(/C=C/C(=O)O)cc2)c2ccc(O)cc2oc1=O` yielded an IC50 (Estrogen receptor [1]) of 1.5 nM and an IC50 (Estrogen receptor [3]) of 30 nM.

Compound `Cc1cc(OC(F)(F)F)ccc1-c1c(Cc2ccc(/C=C/C(=O)O)cc2)c2ccc(O)cc2oc1=O` has an IC50 (Estrogen receptor [1]) of 1 nM, a logD [2] of 3.1 and an IC50 (Estrogen receptor [3]) of 7 nM.

With `Cc1cc(F)ccc1-c1c(-c2ccc(/C=C/C(=O)O)cc2)c2ccc(O)cc2oc1=O` the IC50 (Estrogen receptor [1]) was 5.8 nM, the logD [2] was 2 and the IC50 (Estrogen receptor [3]) was 256 nM.

With `Cc1cc(F)ccc1-c1c(Nc2ccc(/C=C/C(=O)O)cc2)c2ccc(O)cc2oc1=O` the IC50 (Estrogen receptor [1]) was 25 nM, the logD [2] was 1.3 and the IC50 (Estrogen receptor [3]) was 1450 nM.

`Cc1cc(F)ccc1-c1c(N(C)c2ccc(/C=C/C(=O)O)cc2)c2ccc(O)cc2oc1=O` gave an IC50 (Estrogen receptor [1]) of 9.9 nM, a logD [2] of 2.3 and an IC50 (Estrogen receptor [3]) of 60 nM.

Compound `O=C(O)/C=C/c1ccc(Cc2c(-c3ccc(OC(F)(F)F)cc3)c(=O)oc3ccccc23)cc1` has a hepatocyte CLint [4] of 8 µL/min/1e6 cells, an IC50 (Estrogen receptor [1]) of 360 nM and a hepatocyte CLint [6] of 20 µL/min/1e6 cells. It also gave a logD [2] of 2.8 and an IC50 (Estrogen receptor [3]) of 1300 nM.

With `Cc1cc(F)ccc1-c1c(Cc2ccc(/C=C/C(=O)O)cc2)c2ccc(C(F)F)cc2oc1=O` the hepatocyte CLint [4] was < 3 µL/min/1e6 cells, the IC50 (Estrogen receptor [1]) was 390 nM and the hepatocyte CLint [6] was 16 µL/min/1e6 cells. For the same compound, the logD [2] was 2.2 and the IC50 (Estrogen receptor [3]) was > 2150 nM.

With `COc1ccc2c(Cc3ccc(/C=C/C(=O)O)cc3)c(-c3ccc(OC(F)(F)F)cc3)c(=O)oc2c1` the hepatocyte CLint [4] was 23 µL/min/1e6 cells, the IC50 (Estrogen receptor [1]) was 1100 nM and the hepatocyte CLint [6] was 23 µL/min/1e6 cells. The logD [2] was 3 and the IC50 (Estrogen receptor [3]) was 3600 nM.

Compound `O=C(O)/C=C/c1ccc(Cc2c(-c3ccc(OC(F)(F)F)cc3)c(=O)oc3cc(F)ccc23)cc1` has an IC50 (Estrogen receptor [1]) of 5800 nM, a hepatocyte CLint [6] of 4.4 µL/min/1e6 cells and a logD [2] of 2.5. The IC50 (Estrogen receptor [3]) was 10600 nM.

Compound `Cc1cc(OC(F)(F)F)ccc1-c1c(Oc2ccc(/C=C/C(=O)O)cc2)c2ccc(C(F)F)cc2oc1=O` has a hepatocyte CLint [4] of 11 µL/min/1e6 cells, an IC50 (Estrogen receptor [1]) of 50 nM and a hepatocyte CLint [6] of 3 µL/min/1e6 cells. It also gave a logD [2] of 3 and an IC50 (Estrogen receptor [3]) of 506 nM.

With `CCOc1ccc2c(Oc3ccc(/C=C/C(=O)O)cc3)c(-c3ccc(OC(F)(F)F)cc3C)c(=O)oc2c1` the hepatocyte CLint [4] was 20 µL/min/1e6 cells, the IC50 (Estrogen receptor [1]) was 50 nM and the hepatocyte CLint [6] was 21 µL/min/1e6 cells. It also gave an IC50 (Estrogen receptor [3]) of 253 nM.

Work on `Cc1cc(F)ccc1-c1c(Cc2ccc(/C=C/C(=O)O)cc2)c2ccc(N)cc2oc1=O` yielded a hepatocyte CLint [4] of 10 µL/min/1e6 cells, a hepatocyte CLint [6] of 18 µL/min/1e6 cells and a logD [2] of 1.7. The IC50 (Estrogen receptor [3]) was 1380 nM.
